Screens: PubChem, several laboratories
Hsp70 act = Hsp70 transcriptional activation, primary screen; HeLa Hsp70 promoter luciferase reporter, luminescence; scaled: vehicle 0, proteasome-inhibitor control 100%; activation, % at 10 µM; 200,000 compounds, 0.04% hits; AID 1203;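 active = activation above the mean across all tested compounds plus 3 SD, cutoff set per campaign, cut at about 5.5% in these data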
Lmaj promast = reduces viability of Leishmania major promastigotes; resazurin fluorescence viability; inhibition, % at 10 µM; 200,000 compounds, 9% hits; AID 1063; in the data active = inhibition above about 50%;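 note: promastigotes grown with compound for 44 hours at 28 °C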
T cruzi repl = blocks replication of Trypanosoma cruzi; inhibition, % (concentration not given with the values); 300,000 compounds, 1.4% hits; T. cruzi beta-gal in NIH3T3, luminescence, 90 h; AID 1885;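 active = mean inhibition across valid replicates above about 55%, limit read from the data; inconclusive = mean below that limit but half or more replicates reach it; inactive = mean below it, under half of replicates reach it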;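 note: signal also drops with host cell toxicity which is not excluded here; higher percent means less beta-gal luminescence so fewer parasites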
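Test system: β-gal T. cruzi (Tulahuen C4) inside NIH/3T3 cells / Quantity: 5,000 cells/well / Measured by: luminescence from GalScreen with 0.05% NP40, read after 60 min / Medium: DMEM plus 2% FBS / Measure: parasite load inhibition, % / Reagent: Tulahuen C4 trypomastigotes, 5000/well / Schedule: co-culture of at least 90 h after 3 h attachment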
HSF1 inhib = HSF1 inhibition; NIH3T3-HGL HSE-luciferase, MG132-induced, luminescence 8 h; hits give low values; 300,000 compounds, 0.77% hits; activity change, negative = inhibition, % at 7.5 µM (by protocol);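 active = more than half of replicate wells show activity change below -50%, luminescence cut by over half; inconclusive = some wells, but at most half, below -50%; inactive = no replicate well below -50%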;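 note: luciferase reports HSF-1 transcriptional activity via heat shock element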
HSF1 activator = increases HSF-1 driven luciferase reporter signal; activation, % at 9 µM; 300,000 compounds, 1.7% hits; NIH3T3-HGL HSF-1 luciferase reporter, MG132, 8 h; 100% = twice DMSO control signal; AID 504408;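 active = mean replicate activation of at least 50% with a set share of replicates each reaching 50%; inconclusive = only one of those two conditions met; inactive = mean below 50% and too few replicates reaching it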
Large screens that a line does not name were inactive. The full list was thinned out, with hits kept by preference.

O=C(CC(c1ccco1)S(=O)(=O)c1ccccc1)c1ccc(F)cc1 (configuration not stated)	HSF1 activator 220
CCOc1ccc(/C=C/C2=Cc3c(sc(NC(=O)CSc4n[nH]c(N)n4)c3C#N)C(C)(C)C2)cc1	Lmaj promast 100
O=C(c1ccc(CS(=O)(=O)c2ccc(Br)cc2)o1)N1CCN(C2CCCCC2)CC1	Lmaj promast 99
Nc1nnc(SCCCOc2ccc(F)cc2)s1	none (no result: Hsp70 act, Lmaj promast)
O=C(Nc1nc(-c2ccccc2)c(C(=O)c2ccccc2)s1)c1ccc(S(=O)(=O)N2CCCC2)cc1	none
Cc1ccc(-c2nc3ncccc3o2)cc1NC(=O)CC(C)C	Lmaj promast 92
COc1cc(/C=N/NC(=O)CCC(=O)NCc2ccccc2)cc(OC)c1OC	none
NS(=O)(=O)c1ccc(O)c(NC(=O)c2ccc([N+](=O)[O-])cc2)c1	none
Cc1ccc2nc(Nc3nc(CSc4nnc(C)s4)cc(=O)[nH]3)nc(C)c2c1	none
O=C(NC1CCCC1)c1cc2cc(Br)ccc2o1	HSF1 activator 60 (no result: Hsp70 act, Lmaj promast)
O=C(C[n+]1ccc(Cc2ccccc2)cc1)Nc1ccc([N+](=O)[O-])cc1Cl	none
O=C(/C=C/c1ccc(N2CCCCC2)c([N+](=O)[O-])c1)c1ccc(S(=O)(=O)N2CCCC2)cc1	Lmaj promast 100
Cc1cc(=O)n(C2CCS(=O)(=O)C2)[nH]1 (configuration not stated)	none
CCOc1ccc(-c2csc(NC(=O)c3ccc(S(=O)(=O)N4CCc5ccccc5C4)cc3)n2)cc1	none
O=C(NNc1nc2ccc(F)cc2s1)c1cccc(F)c1	T cruzi repl 66.9
CC(=O)Cc1cc(O)c2ccccc2c1OC(=O)c1ccccc1	HSF1 activator inconclusive
O=C(Nc1nc(-c2ccccc2)c(-c2ccccc2)s1)c1ccc(S(=O)(=O)N2CCCC2)cc1	Lmaj promast 98
O=C(Nc1ccc2c(c1)CCC2)c1cc(S(=O)(=O)Nc2ccc(F)cc2)c(Cl)cc1Cl	Lmaj promast 60.0
C=CCN(CC=C)C(=S)Nc1ccc(OC)c(OC)c1	none
CC[n+]1c(/C=C/Nc2ccccc2)oc2ccccc21	Lmaj promast 96.0
Cc1cc(N2CCC(C)CC2)n2nc(C)c(-c3ccccc3)c2n1	none
CCN1/C(=C2\SC(=S)N(Cc3ccccc3)C2=O)Sc2ccccc21	none
Cc1ccc(/C=C/C(=O)c2c(C)nc3ccccn23)cc1	none
Cn1cc(CNCc2cn(C)nc2-c2ccc(C3CCCCC3)cc2)cn1	Lmaj promast 94
Cc1cc(C)cc(NC(=O)c2ccc3nc[nH]c3c2)c1	Lmaj promast 86
Cc1cc(C(=O)CSc2nc3ccccc3[nH]2)c(C)n1C	HSF1 activator 71
CCN1CCN(C(=S)Nc2cccc(C(F)(F)F)c2)CC1	Lmaj promast 59.9 (no result: HSF1 inhib, HSF1 activator)
COCCNC(=S)N1CCN(S(C)(=O)=O)CC1	none
COc1ccc(NC(=S)NC(NC(=O)/C=C/c2ccccc2)C(Cl)(Cl)Cl)cc1 (configuration not stated)	none
COC(=O)C1C(=O)NC(SC)=C(C#N)C1c1ccccc1F (configuration not stated)	Lmaj promast 82 (no result: T cruzi repl, HSF1 inhib, HSF1 activator)
CCOC(=O)CSC1=C(C#N)C(c2ccc(Cl)cc2)CC(=O)N1 (configuration not stated)	none
O=C(O)c1ccc(N=C2NC(=O)C(CO)(CO)S2)cc1	none (no result: Hsp70 act, Lmaj promast)
O=C1NC2(CCCCC2)C(=O)N1Cc1cccc(C(F)(F)F)c1	Lmaj promast 98
Cc1ccc(S(=O)(=O)N2CCOCC2)cc1NC(=O)c1cc([N+](=O)[O-])ccc1N1CCOCC1	none (no result: Hsp70 act, Lmaj promast)
CC(NC(=O)CC(c1ccccc1)c1cc(Cl)ccc1O)c1ccccc1 (configuration not stated)	Lmaj promast 98
O=C(Nc1ccc(NC(=O)c2ccc([N+](=O)[O-])o2)cc1Cl)c1ccco1	HSF1 activator 161.5 (no result: Hsp70 act, Lmaj promast)
CC/C(=N\NC(=O)c1ccc(-c2ccccc2)cc1)C12CC3CC(CC(C3)C1)C2	Lmaj promast 65
COc1ccccc1NC(=O)Cn1c(=O)n(CCc2c[nH]c3ccccc23)c(=O)c2cccnc21	Lmaj promast 65
CN(C)c1ccc(C(c2nnnn2CCOC(=O)Nc2ccc(Cl)cc2)N2CCOCC2)cc1 (configuration not stated)	none
COc1ccc2c(c1)c1nnc(SC)nc1n2C	Lmaj promast 96
CCN(Cc1ccncc1)C(=O)c1cc(COc2c(C)cccc2C)on1	T cruzi repl 56.7 (no result: Hsp70 act, Lmaj promast)
Cc1cccc(C)c1NC(=O)COC(=O)c1c2c(nc3ccccc13)/C(=C\c1ccc3c(c1)OCO3)CCC2	Lmaj promast 83 (no result: T cruzi repl, HSF1 inhib, HSF1 activator)
O=C(Cn1c(=O)sc2ccccc21)Nc1ccc(S(=O)(=O)N2CCCC2)cc1	Lmaj promast 80
Cc1onc(-c2ccccc2)c1C(=O)N1CCCc2ccccc21	Lmaj promast 98.4
CCCOc1ccc(OCCSc2ncccn2)cc1	HSF1 activator 72
O=C(CN1CCCCCC1)Nc1ccc(S(=O)(=O)N2CCOCC2)cc1	Lmaj promast 55
CN(Cc1ccco1)C(=O)Cn1ncc2c([nH]c3ccccc32)c1=O	none (no result: Hsp70 act, Lmaj promast)
CC(Oc1ccc2c(c1)oc(=O)c1ccccc12)C(=O)NCCN1CCOCC1 (configuration not stated)	none (no result: Hsp70 act, Lmaj promast)
Cc1cc(Cl)ccc1NC(=O)C1COc2ccccc2O1 (configuration not stated)	HSF1 activator 53 (no result: Hsp70 act, Lmaj promast)
Cc1c(NC(=O)C(C)OC(=O)c2sc3ccccc3c2Cl)c(=O)n(-c2ccccc2)n1C (configuration not stated)	none
COc1ccc2[nH]c(C)c(CCN(Cc3cccs3)C(=S)Nc3ccc(F)cc3)c2c1	T cruzi repl 55
Cc1ccc(-c2nc(-c3ccncc3)no2)cc1C	HSF1 activator 59.9 (no result: Hsp70 act, Lmaj promast)
COC(=O)c1ccc(Cn2cc(Cl)cn2)o1	none (no result: Hsp70 act, Lmaj promast)
COc1ccc(-c2nnc(-c3ccc(F)cc3)o2)cc1	none (no result: Hsp70 act, Lmaj promast)
CCOC(=O)C1(Cc2ccc(Cl)cc2)CCN(C(C)Cc2ccc(O)c(OC)c2)CC1 (configuration not stated)	none (no result: Hsp70 act, Lmaj promast)
Cc1ccc(NC(=O)CCNC(=O)c2ccco2)cc1Cl	none (no result: Hsp70 act, Lmaj promast)
CCCCNC(=O)C1CCN(C/C(C)=C/c2ccccc2)CC1	Lmaj promast 90.7
CN(CCOCCOc1ccc2ccccc2c1)Cc1ccccc1	Lmaj promast 100
O=c1c2c3c(sc2[nH]c(=S)n1Cc1ccco1)CCC3	HSF1 activator 94 (no result: Hsp70 act, Lmaj promast)
CCN(CC)S(=O)(=O)c1ccc2c(c1)nc(SCC(=O)NC1CC1)n2-c1ccccc1OC	Lmaj promast 80, HSF1 activator 56
COc1cccc(NC(=O)CSc2ccc3nnc(-c4ccccn4)n3n2)c1	none (no result: Hsp70 act, Lmaj promast)
CCCCCCCCCCOC(=O)Cn1c(COc2ccccc2)[n+](C)c2ccccc21	T cruzi repl 73 (no result: Hsp70 act, Lmaj promast)
NNC(=O)c1ccc(CSc2cccc3cccnc23)cc1	none
O=C(CC12CC3CC(CC(C3)C1)C2)Nc1cccc2ncccc12	none
CCOc1cccc(/C=N/NC(=S)Nc2ccccc2[N+](=O)[O-])c1O	Lmaj promast 95, HSF1 inhib -79
